Experimental data: ChEMBL document CHEMBL2396592, “Discovery of Dap-3 polymyxin analogues for the treatment of multidrug-resistant Gram-negative nosocomial infections” (J Med Chem, 2013)
In brackets after ≈: the same amount, converted by molar mass. Where a SMILES comes first, the peptide text is derived from it. Bridges are numbered along the chain shown (N, C = ends). [ ]: non-standard residue; d: D form. The star is where a group is joined. X7 = N#Cc1ccc(-c2cc(C(=O)*)ccc2Cl)cc1; X11 = COc1cc(C(=O)*)cc(-c2ccccc2)c1; X12 = O=C(c1ccc(Cl)c(-c2ccccc2)c1)*; X4 = O=C(c1ccnc(-c2ccc(Cl)cc2)c1)*; X5 = O=C(c1ccc(Cl)c(-c2ccccn2)c1)*; X9 = COc1ccc(-c2cc(C(=O)*)ccn2)cc1; 2Naphthoyl = O=C(c1ccc2ccccc2c1)*; X10 = O=C(c1ccnc(-c2ccccc2Cl)c1)*; X8 = N#Cc1cc(C(=O)*)ccc1-c1ccccc1; X2 = COc1ccc(C(=O)*)cc1-c1ccccc1; X1 = O=C(c1cnnc(-c2ccccc2)c1)*; X3 = O=C(c1cncc(-c2ccccc2)c1)*; X6 = CC[C@H](C)CCCCC(=O)*; Dab = NCC[C@H](N)C(=O)O; Dap = NC[C@H](N)C(=O)O

Legend:
Klebsiella pneumoniae = test: Antibacterial activity against polymyxin-sensitive ESBL-positive Klebsiella pneumoniae clinical isolate 3700 assessed as growth inhibition by broth microdilution method; format: functional
Pseudomonas aeruginosa [1] = test: Bactericidal activity against polymyxin-resistant Pseudomonas aeruginosa clinical isolate 1646; format: functional
Summary of the method: (§1)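 Test strain PA-1646 is a P. aeruginosa isolate with a mutated PmrAB two-component system. The system is constitutively active, so the modified lipid A moiety is constantly expressed on the cell surface, giving a polymyxin-resistant phenotype.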

[2] = Cytotoxicity against human RPTEC after 24 hrs by LDH assay; format: cell-based; conditions: RPTEC cells, read-out: TC50
Summary of the method: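 Primary human renal proximal tubule epithelial cells in REGM (EGF, hydrocortisone, epinephrine, insulin, T3, transferrin, gentamycin/amphotericin-B, FBS). After 72 h of growth at 37 °C, 5% CO2, cells were exposed for 24 h to aqueous compound at 100, 67, 44, 30, 20 and 13 μM. LDH release into the supernatant was measured by kit and TC50 (μM) derived, with PMB and PMBN as controls.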

Pseudomonas aeruginosa [3] = test: Antibacterial activity against polymyxin-resistant Pseudomonas aeruginosa clinical isolate 1646 assessed as growth inhibition by broth microdilution method; format: functional; summary of the method: as §1
Pseudomonas aeruginosa [4] = test: Antibacterial activity against polymyxin-sensitive Pseudomonas aeruginosa 1401 assessed as growth inhibition by broth microdilution method; format: functional
Summary of the method: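 CLSI broth microdilution MIC against P. aeruginosa 1401 (PA01) and 1402 (UC12120), the two strains used in the mouse thigh model.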

Acinetobacter baumannii [5] = test: Antibacterial activity against polymyxin-sensitive Acinetobacter baumannii clinical isolate 3167 assessed as growth inhibition by broth microdilution method; format: functional
Escherichia coli = test: Antibacterial activity against polymyxin-sensitive Escherichia coli isolate 1 assessed as growth inhibition by broth microdilution method; format: functional
Acinetobacter baumannii [6] = test: Antibacterial activity against polymyxin-resistant Acinetobacter baumannii clinical isolate 1649 assessed as growth inhibition by broth microdilution method; format: functional
Acinetobacter baumannii [7] = test: Bactericidal activity against polymyxin-resistant Acinetobacter baumannii clinical isolate 1649; format: functional

SMILES	MIC (Klebsiella pneumoniae) [µg/mL]	MBC (Pseudomonas aeruginosa [1]) [µg/mL]	CC50 at 24 h [2] [µM]	MIC (Pseudomonas aeruginosa [3]) [µg/mL]	MIC (Pseudomonas aeruginosa [4]) [µg/mL]	MIC (Acinetobacter baumannii [5]) [µg/mL]	MIC (Escherichia coli) [µg/mL]	MIC (Acinetobacter baumannii [6]) [µg/mL]	MBC (Acinetobacter baumannii [7]) [µg/mL]
CC(C)C[C@@H]1NC(=O)[C@@H](Cc2ccccc2)NC(=O)[C@H](CCN)NC(=O)[C@@H](NC(=O)[C@H](CN)NC(=O)[C@@H](NC(=O)[C@H](CCN)NC(=O)c2ccc3ccccc3c2)[C@@H](C)O)CCNC(=O)[C@H]([C@@H](C)O)NC(=O)[C@H](CCN)NC(=O)[C@H](CCN)NC1=O (2Naphthoyl-[Dab]T[Dap][Dab][Dab][dF]L[Dab][Dab]T; lactam 4-C)	0.125	16 (≈ 13.3 µM)	51	4	0.5	0.25	0.125	2	2 (≈ 1.66 µM)
CC(C)C[C@@H]1NC(=O)[C@@H](Cc2ccccc2)NC(=O)[C@H](CCN)NC(=O)[C@@H](NC(=O)[C@H](CN)NC(=O)[C@@H](NC(=O)[C@H](CCN)NC(=O)c2cnnc(-c3ccccc3)c2)[C@@H](C)O)CCNC(=O)[C@H]([C@@H](C)O)NC(=O)[C@H](CCN)NC(=O)[C@H](CCN)NC1=O (X1-[Dab]T[Dap][Dab][Dab][dF]L[Dab][Dab]T; lactam 4-C)	0.125	8 (≈ 6.5 µM)	84	2	0.25	0.25	0.125	2	4 (≈ 3.25 µM)
COc1ccc(C(=O)N[C@@H](CCN)C(=O)N[C@H](C(=O)N[C@@H](CN)C(=O)N[C@H]2CCNC(=O)[C@H]([C@@H](C)O)NC(=O)[C@H](CCN)NC(=O)[C@H](CCN)NC(=O)[C@H](CC(C)C)NC(=O)[C@@H](Cc3ccccc3)NC(=O)[C@H](CCN)NC2=O)[C@@H](C)O)cc1-c1ccccc1 (X2-[Dab]T[Dap][Dab][Dab][dF]L[Dab][Dab]T; lactam 4-C)	0.25	2 (≈ 1.59 µM)	27	1	0.5	0.5	0.25	2	2 (≈ 1.59 µM)
CC(C)C[C@@H]1NC(=O)[C@@H](Cc2ccccc2)NC(=O)[C@H](CCN)NC(=O)[C@@H](NC(=O)[C@H](CN)NC(=O)[C@@H](NC(=O)[C@H](CCN)NC(=O)c2cncc(-c3ccccc3)c2)[C@@H](C)O)CCNC(=O)[C@H]([C@@H](C)O)NC(=O)[C@H](CCN)NC(=O)[C@H](CCN)NC1=O (X3-[Dab]T[Dap][Dab][Dab][dF]L[Dab][Dab]T; lactam 4-C)	0.25	4 (≈ 3.25 µM)	56	2	0.5	0.25	0.125	4	4 (≈ 3.25 µM)
CC(C)C[C@@H]1NC(=O)[C@@H](Cc2ccccc2)NC(=O)[C@H](CCN)NC(=O)[C@@H](NC(=O)[C@H](CN)NC(=O)[C@@H](NC(=O)[C@H](CCN)NC(=O)c2ccnc(-c3ccc(Cl)cc3)c2)[C@@H](C)O)CCNC(=O)[C@H]([C@@H](C)O)NC(=O)[C@H](CCN)NC(=O)[C@H](CCN)NC1=O (X4-[Dab]T[Dap][Dab][Dab][dF]L[Dab][Dab]T; lactam 4-C)	0.25	1 (≈ 0.791 µM)	30	1	0.5	0.25	0.25	1	1 (≈ 0.791 µM)
CC(C)C[C@@H]1NC(=O)[C@@H](Cc2ccccc2)NC(=O)[C@H](CCN)NC(=O)[C@@H](NC(=O)[C@H](CN)NC(=O)[C@@H](NC(=O)[C@H](CCN)NC(=O)c2ccc(Cl)c(-c3ccccn3)c2)[C@@H](C)O)CCNC(=O)[C@H]([C@@H](C)O)NC(=O)[C@H](CCN)NC(=O)[C@H](CCN)NC1=O (X5-[Dab]T[Dap][Dab][Dab][dF]L[Dab][Dab]T; lactam 4-C)	0.25	16 (≈ 12.6 µM)	72	4	1	0.25	0.25	4	4 (≈ 3.16 µM)
CC[C@H](C)CCCCC(=O)N[C@@H](CCN)C(=O)N[C@H](C(=O)N[C@@H](CCN)C(=O)N[C@H]1CCNC(=O)[C@H]([C@@H](C)O)NC(=O)[C@H](CCN)NC(=O)[C@H](CCN)NC(=O)[C@H](CC(C)C)NC(=O)[C@@H](Cc2ccccc2)NC(=O)[C@H](CCN)NC1=O)[C@@H](C)O (X6-[Dab]T[Dab][Dab][Dab][dF]L[Dab][Dab]T; lactam 4-C)	0.5	16 (≈ 13.3 µM)	27	4	0.5	0.25	0.125	4	4 (≈ 3.32 µM)
CC[C@H](C)CCCCC(=O)N[C@@H](CCN)C(=O)N[C@H](C(=O)N[C@@H](CN)C(=O)N[C@H]1CCNC(=O)[C@H]([C@@H](C)O)NC(=O)[C@H](CCN)NC(=O)[C@H](CCN)NC(=O)[C@H](CC(C)C)NC(=O)[C@@H](Cc2ccccc2)NC(=O)[C@H](CCN)NC1=O)[C@@H](C)O (X6-[Dab]T[Dap][Dab][Dab][dF]L[Dab][Dab]T; lactam 4-C)	0.125	2 (≈ 1.68 µM)	72	1	0.5	0.125	0.125	4	4 (≈ 3.36 µM)
CC(C)C[C@@H]1NC(=O)[C@@H](Cc2ccccc2)NC(=O)[C@H](CCN)NC(=O)[C@@H](NC(=O)[C@H](CN)NC(=O)[C@@H](NC(=O)[C@H](CCN)NC(=O)c2ccc(Cl)c(-c3ccc(C#N)cc3)c2)[C@@H](C)O)CCNC(=O)[C@H]([C@@H](C)O)NC(=O)[C@H](CCN)NC(=O)[C@H](CCN)NC1=O (X7-[Dab]T[Dap][Dab][Dab][dF]L[Dab][Dab]T; lactam 4-C)	0.5	4 (≈ 3.1 µM)	20	1	1	0.5	0.5	4	4 (≈ 3.1 µM)
CC(C)C[C@@H]1NC(=O)[C@@H](Cc2ccccc2)NC(=O)[C@H](CCN)NC(=O)[C@@H](NC(=O)[C@H](CN)NC(=O)[C@@H](NC(=O)[C@H](CCN)NC(=O)c2ccc(-c3ccccc3)c(C#N)c2)[C@@H](C)O)CCNC(=O)[C@H]([C@@H](C)O)NC(=O)[C@H](CCN)NC(=O)[C@H](CCN)NC1=O (X8-[Dab]T[Dap][Dab][Dab][dF]L[Dab][Dab]T; lactam 4-C)	0.5	4 (≈ 3.19 µM)	32	2	1	0.25	0.5	1	1 (≈ 0.797 µM)
COc1ccc(-c2cc(C(=O)N[C@@H](CCN)C(=O)N[C@H](C(=O)N[C@@H](CN)C(=O)N[C@H]3CCNC(=O)[C@H]([C@@H](C)O)NC(=O)[C@H](CCN)NC(=O)[C@H](CCN)NC(=O)[C@H](CC(C)C)NC(=O)[C@@H](Cc4ccccc4)NC(=O)[C@H](CCN)NC3=O)[C@@H](C)O)ccn2)cc1 (X9-[Dab]T[Dap][Dab][Dab][dF]L[Dab][Dab]T; lactam 4-C)	0.25	8 (≈ 6.35 µM)	78	2	0.5	0.25	0.25	2	2 (≈ 1.59 µM)
CC(C)C[C@@H]1NC(=O)[C@@H](Cc2ccccc2)NC(=O)[C@H](CCN)NC(=O)[C@@H](NC(=O)[C@H](CN)NC(=O)[C@@H](NC(=O)[C@H](CCN)NC(=O)c2ccnc(-c3ccccc3Cl)c2)[C@@H](C)O)CCNC(=O)[C@H]([C@@H](C)O)NC(=O)[C@H](CCN)NC(=O)[C@H](CCN)NC1=O (X10-[Dab]T[Dap][Dab][Dab][dF]L[Dab][Dab]T; lactam 4-C)	0.25	16 (≈ 12.6 µM)	86	4	0.5	0.25	0.125	1	1 (≈ 0.791 µM)
COc1cc(C(=O)N[C@@H](CCN)C(=O)N[C@H](C(=O)N[C@@H](CN)C(=O)N[C@H]2CCNC(=O)[C@H]([C@@H](C)O)NC(=O)[C@H](CCN)NC(=O)[C@H](CCN)NC(=O)[C@H](CC(C)C)NC(=O)[C@@H](Cc3ccccc3)NC(=O)[C@H](CCN)NC2=O)[C@@H](C)O)cc(-c2ccccc2)c1 (X11-[Dab]T[Dap][Dab][Dab][dF]L[Dab][Dab]T; lactam 4-C)	0.25	4 (≈ 3.18 µM)	26	2	0.5	0.25	0.25	4	8 (≈ 6.35 µM)
CC(C)C[C@@H]1NC(=O)[C@@H](Cc2ccccc2)NC(=O)[C@H](CCN)NC(=O)[C@@H](NC(=O)[C@H](CN)NC(=O)[C@@H](NC(=O)[C@H](CCN)NC(=O)c2ccc(Cl)c(-c3ccccc3)c2)[C@@H](C)O)CCNC(=O)[C@H]([C@@H](C)O)NC(=O)[C@H](CCN)NC(=O)[C@H](CCN)NC1=O (X12-[Dab]T[Dap][Dab][Dab][dF]L[Dab][Dab]T; lactam 4-C)	0.25	1 (≈ 0.791 µM)	14	0.5	1	0.5	0.25	1	1 (≈ 0.791 µM)
